This note sets out measurements from ChEMBL document CHEMBL3232816, “Substituted E-3-(3-indolylmethylene)1,3-dihydroindol-2-ones with antiproliferative activity. Study of the effects on HL-60 leukemia cells” (2014).

Type in all cases: functional
Assay [1] in a line: Cytotoxicity against human melanoma cells after 48 hrs. Particulars: Melanoma cell. In a few lines: (§1)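 NCI 60-line panel. Compounds were dissolved in DMSO and tested at five 10-fold dilutions, the highest 10^-4 M (10^-3 M where footnoted), over 48 h of incubation. The readouts were GI50, TGI and LC50 in μM, with the panel mean also given. Only compounds passing a 10^-5 M single-dose prescreen were tested; some were repeated and averaged over two experiments.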

Assay [2] in a line: Cytotoxicity against human CNS cancer cells after 48 hrs. The note with it: Cancer cell lines; for CC50: read-out: LC50 (the source's name). In outline:
as §1

Assay [3] in a line: Cytotoxicity against human prostate cancer cells after 48 hrs. Particulars: Cancer cell lines; for CC50: read-out: LC50 (the source's name). In outline: as §1
Assay [4] is described as follows: Cytotoxicity against human renal cancer cells after 48 hrs. The note with it: Cancer cell lines. In outline:
as §1

Assay [5] in a line: Cytotoxicity against human ovarian cancer cells after 48 hrs. Particulars: Cancer cell lines. In a few lines: as §1
Assay [6] is described as follows: Cytotoxicity against human breast cancer cells after 48 hrs. The note with it: Cancer cell lines; for CC50: read-out: LC50 (the source's name). In outline:
as §1

Assay [7] in a line: Cytotoxicity against human NSCLC cells after 48 hrs. In a few lines:
as §1

Assay [8] can be described thus: Cytotoxicity against human colon cancer cells after 48 hrs. Particulars: Cancer cell lines; for CC50: read-out: LC50 (the source's name). In a few lines:
as §1

Assay [9] can be described thus: Cytotoxicity against human leukemia cells after 48 hrs. Particulars: for GI50 / TGI: Leukemia cell. In outline: as §1

Each structure is given as a SMILES string. Counter-ions that a name gives are not always drawn.

As a reminder, the GI50 is the concentration giving 50% growth inhibition. By TGI is commonly meant the concentration giving total growth inhibition. A low value points to greater sensitivity of the cells. A word on the LC50: it is the concentration that kills 50% of the test population. A lower LC50 goes with a more lethal substance.

On to `COc1ccc2c(c1)/C(=C\c1c(Cl)n(C/C=C/c3ccccc3)c3ccccc13)C(=O)N2`, for which the GI50 in assay [1] is 2400 nM; in assay [2], 2.04 µM; in assay [3], 2090 nM; in assay [4], 1.91 µM; in [5], 2.09 µM; in assay [6], 1860 nM. The concentration for 50% growth inhibition (GI50) in assay [7] is 2.24 µM; in [8], 1320 nM; in [9], 2000 nM. Also, the TGI is 38.9 µM in assay [1]; 16.2 µM in assay [3]; 30.2 µM in assay [4]; 41.7 µM in assay [5]; 36.3 µM in assay [6]; 37.1 µM in [7]. The compound also had a TGI in assay [8] of 21.9 µM.
In the case of `O=C1/C(=C/c2c(Cl)[nH]c3ccccc23)c2ccccc2N1Cc1ccccc1`, the GI50 in assay [1] was 5130 nM; in assay [2] it was 4.9 µM; in [3], 6170 nM; in assay [4], 5.25 µM; in assay [5], 9.12 µM; in [6], 4170 nM. In addition, the figures for the GI50 in assay [7], in assay [8] and in assay [9] were 6.61 µM, 4170 nM and 2950 nM, respectively. The TGI in assay [1] turned out to be 61.7 µM; in assay [2], 69.2 µM; in assay [4] it was 77.6 µM; in assay [5], 79.4 µM; in [6], 56.2 µM; in assay [7], 85.1 µM. Moreover, the figures for the TGI in assay [8] and in assay [9] were 79.4 µM and 21.4 µM, respectively.
With `CC[C@]1(O)C[C@H]2CN(CCc3c([nH]c4ccccc34)[C@@](C(=O)OC)(c3cc4c(cc3OC)N(C=O)[C@H]3[C@@](O)(C(=O)OC)[C@H](OC(C)=O)[C@]5(CC)C=CCN6CC[C@]43[C@@H]65)C2)C1` [VINCRISTINE SULFATE], the GI50 in [1] amounted to 160 nM; in assay [2], 0.13 µM; in assay [3], 130 nM; in [4], 0.32 µM; in [5], 0.32 µM; in [6], 320 nM. Further, the GI50 in [7] came out at 0.25 µM; in assay [8], 100 nM; in [9], 100 nM.
For the compound `COc1ccc2c(c1)/C(=C\c1c(Cl)n(Cc3cc(OC)c(OC)c(OC)c3)c3cc(C)c(OC)cc13)C(=O)N2`, the GI50 in [1] was found to be 14800 nM; in assay [2], 16.2 µM; in assay [3], 14400 nM; in assay [4], 29.5 µM; in assay [5], 33.1 µM; in assay [6], 10200 nM. The results for the GI50 in [7], in assay [8] and in [9] were 20.4 µM, 11000 nM and 6170 nM, respectively. Besides, the TGI in assay [1] turned out to be 75.9 µM; in assay [2] it was 75.9 µM; in assay [3] it was 95.5 µM; in assay [6], 57.5 µM; in [7], 97.7 µM; in assay [8], 85.1 µM. In assay [9], this compound had a TGI of 77.6 µM.
For the compound `O=C1Nc2ccc(O)cc2/C1=C\c1c(Cl)n(CCc2ccccc2)c2ccccc12`, the GI50 worked out at 7080 nM in [1]; 10.5 µM in assay [2]; 6760 nM in assay [3]; 9.33 µM in assay [4]; 9.12 µM in [5]; 3980 nM in [6]. The figures for the GI50 in [7], in assay [8] and in assay [9] were 7.08 µM, 9770 nM and 3390 nM, respectively. Also, the LC50 in assay [1] stood at 74.1 µM; in assay [4], 95.5 µM; in assay [5], 95.5 µM. For the same compound, the TGI in assay [1] turned out to be 28.2 µM; in assay [2] it was 52.5 µM; in assay [3], 47.9 µM; in [4], 55 µM; in assay [5], 64.6 µM; in [6], 25.1 µM. Moreover, the TGI amounted to 50.1 µM in [7], 33.9 µM in assay [8] and 77.6 µM in assay [9]. In addition, the CC50 in assay [2] was 95.5 µM; in assay [8], 72.4 µM.
For `COc1ccc2c(c1)/C(=C\c1c(OC)n(-c3ccccc3)c3ccccc13)C(=O)N2`, the GI50 was determined as 2400 nM in [1]; 0.98 µM in assay [2]; 2630 nM in [3]; 2.29 µM in assay [4]; 2 µM in assay [5]; 630 nM in assay [6]. Besides, the GI50 in [7] amounted to 2.51 µM; in assay [8] it was 1740 nM; in assay [9], 760 nM. In addition, the LC50 in [1] was found to be 50.1 µM; in [4], 63.1 µM; in assay [5], 66.1 µM; in assay [7], 63.1 µM. In addition, the TGI in [1] was 17 µM; in [2] it was 9.55 µM; in assay [3], 13.2 µM; in assay [4] it was 17.4 µM; in [5], 17.4 µM; in assay [6] it was 7.24 µM. Besides, the TGI amounted to 17.4 µM in [7], 11 µM in assay [8] and 4.47 µM in assay [9]. The CC50 in [2] amounted to 38.9 µM; in assay [3] it was 52.5 µM; in assay [6], 47.9 µM; in assay [8], 42.7 µM. In [9], this compound yielded an LC50 (concentration giving 50% net cell kill) of 58.9 µM.
`COc1cc2c(/C=C3/C(=O)Nc4cccc(Cl)c43)c(Cl)n(Cc3cc(OC)c(OC)c(OC)c3)c2cc1C`: the GI50 amounted to 2880 nM in [1]; 3.02 µM in [2]; 1910 nM in [3]; 3.24 µM in assay [4]; 3.98 µM in assay [5]; 2950 nM in assay [6]. In addition, the results for the GI50 in assay [7], in assay [8] and in assay [9] were 3.24 µM, 2880 nM and 2450 nM, respectively. Also, the LC50 was 51.3 µM in assay [1], 45.7 µM in [4], 66.1 µM in assay [5] and 47.9 µM in [7]. Further, the TGI in assay [1] is 8.91 µM; in [2] it was 12.6 µM; in [3] it was 5.13 µM; in [4] it was 11.8 µM; in assay [5] it was 22.9 µM; in assay [6], 15.1 µM. In addition, the TGI stood at 12 µM in assay [7], 10 µM in [8] and 14.1 µM in assay [9]. Moreover, the CC50 in [2] came to 40.7 µM; in assay [3], 17.4 µM; in assay [6], 61.7 µM; in [8], 51.3 µM. Also, the LC50 (concentration giving 50% net cell kill) in [9] was 51.3 µM.
Take `COc1cc2c(cc1C)NC(=O)/C2=C/c1c(Cl)n(Cc2cc(OC)c(OC)c(OC)c2)c2cc(C)c(OC)cc12`: the GI50 in [1] stood at 25100 nM; in assay [2], 49 µM; in assay [3] it was 5500 nM; in assay [4], 38.9 µM; in assay [5] it was 30.9 µM; in assay [6], 10000 nM. The GI50 in assay [7] worked out at 11 µM; in [8], 16600 nM; in assay [9] it was 3240 nM. Further, the TGI came to 87.1 µM in [3], 66.1 µM in [7] and 42.7 µM in [9].
On to `COc1cc2c(/C=C3/C(=O)Nc4ccc(O)cc43)c(Cl)n(Cc3cc(OC)c(OC)c(OC)c3)c2cc1C`, for which the GI50 in [1] was found to be 1450 nM; in [2], 2.04 µM; in [3] it was 2290 nM; in [4], 2.75 µM; in assay [5] it was 2.34 µM; in assay [6] it was 1410 nM. The GI50 in [7] came out at 2.4 µM; in [8] it was 2290 nM; in assay [9], 1410 nM. For the same compound, the TGI in assay [1] amounted to 11.5 µM; in [2] it was 34.7 µM; in assay [3], 50.1 µM; in [4] it was 33.1 µM; in assay [5] it was 43.6 µM; in assay [6] it was 34.7 µM. In addition, the TGI in assay [7] is 32.4 µM; in [8], 49 µM; in assay [9] it was 18.6 µM.
Turning to `O=C1Nc2ccccc2/C1=C\c1c(Cl)n(CCCc2ccccc2)c2ccccc12`, the GI50 came out at 13800 nM in assay [1]; 16.6 µM in assay [2]; 19000 nM in assay [3]; 13.8 µM in assay [4]; 12 µM in assay [5]; 10000 nM in [6]. In addition, the results for the GI50 in assay [7], in assay [8] and in assay [9] were 14.1 µM, 12000 nM and 8910 nM, respectively. Further, the concentration for total growth inhibition (TGI) in [1] came out at 67.6 µM; in [2] it was 75.9 µM; in assay [4], 67.6 µM; in [5], 72.4 µM; in assay [6], 72.4 µM; in assay [7], 72.4 µM. Also, the TGI was determined as 60.3 µM in assay [8] and 50.1 µM in assay [9].
For the compound `COc1cc2c(c(OC)c1OC)/C(=C\c1c(Cl)[nH]c3ccccc13)C(=O)N2`, the GI50 was 1860 nM in assay [1]; 1.58 µM in [2]; 1170 nM in assay [3]; 1.35 µM in [4]; 1.51 µM in [5]; 1620 nM in assay [6]. Moreover, the GI50 was determined as 1.86 µM in assay [7], 1290 nM in [8] and 550 nM in assay [9]. The LC50 in assay [1] was 30.9 µM; in assay [4] it was 36.3 µM; in assay [5] it was 77.6 µM; in assay [7], 67.6 µM. For the same compound, the TGI in [1] is 6.61 µM; in [2], 6.31 µM; in assay [3], 5.5 µM; in assay [4], 5.37 µM; in assay [5], 9.77 µM; in [6], 8.13 µM. Moreover, the TGI in assay [7] is 9.12 µM; in assay [8], 4.27 µM; in assay [9] it was 7.08 µM. In addition, the CC50 in assay [2] stood at 35.5 µM; in [6], 66.1 µM; in assay [8], 18.2 µM. The LC50 (concentration giving 50% net cell kill) in assay [9] is 42.7 µM.
